ChEMBL document CHEMBL1157220, “Isoflavonoids and other compounds from Psorothamnus arborescens with antiprotozoal activities” (J Nat Prod, 2006)

What was measured:
[1] = tested on: Trypanosoma brucei brucei; experiment: Antitrypanosomal activity against Trypanosoma brucei brucei MITat 1.2 variant 221 after 72 hrs; assay type: functional, organism-based
Summary of the method: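 Bloodstream-form parasites grown axenically in HMI-9, seeded late log phase at 10⁵ cells/mL, exposed with or without compound 72 h at 37 °C, humidified 5% CO₂. p-Nitrophenyl phosphate (20 mg/mL solution in 1 M NaOAc pH 5.5, 1% Triton X-100) added, further 6-8 h at 37 °C; acid phosphatase read at 405 nm. IC50 versus untreated control from four-parameter dose-response fit.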

Vero = experiment: Cytotoxicity against african green monkey Vero cells; assay type: cell-based; settings: Chlorocebus sabaeus
PC-3 = experiment: Cytotoxicity against human PC3 cells; assay type: cell-based
Leishmania donovani = experiment: Antileishmanial activity against Leishmania donovani MHOM/SD/62/IS-CL2D axenic amastigotes after 3 days; assay type: functional, organism-based; settings: 72 h
Summary of the method: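 Amastigote-like L. donovani parasites were grown axenically in vitro and exposed to compounds for three days. Viability was read with a tetrazolium dye-based reagent, following a previously described protocol.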

[2] = Selectivity of IC50 for Trypanosoma brucei brucei MITat 1.2 variant 221 to IC50 for african green monkey Vero cells

Structure (SMILES)	IC50 [1] [µM]	IC50 (Vero) [µM]	IC50 (PC-3) [µM]	IC50 (Leishmania donovani) [µM]	Selectivity ratio [2]
COc1ccc(-c2coc3cc(OC)ccc3c2=O)cc1	> 100	–	–	–	–
O=c1c(-c2ccc(O)c(O)c2)coc2cc(O)ccc12	7.1	135	–	–	–
CC1(C)CCc2c(-c3coc4cc(O)cc(O)c4c3=O)ccc(O)c2O1	57.9	–	107	38.4	–
CC1(C)CCc2cc(-c3coc4cc(O)cc(O)c4c3=O)cc(O)c2O1	77	–	79.3	68.3	–
CC(C)=CCc1c(-c2coc3cc(O)cc(O)c3c2=O)ccc(O)c1O	12.1	37.5	12.7	13	–
COc1ccc2c(C=O)c(-c3cc4c(cc3O)OCO4)oc2c1	> 250	> 250	> 250	> 250	–
C=CC(C)(C)c1cc(OC)c(OC)cc1-c1coc2cc(OC)cc(OC)c2c1=O	41.7	–	134	86	–
COc1cc(OC)c2c(=O)c(-c3cc(CC=C(C)C)c(OC)c(OC)c3)coc2c1	7.8	44.3	30.9	41.4	–
Oc1ccc2c(c1)OCC1c3cc4c(cc3OC21)OCO4 (racemic)	130	> 250	> 250	> 250	–
Oc1ccc2c(c1O)OCC1c3cc4c(cc3OC21)OCO4 (racemic)	3.7	3.3	28	37.3	–
O=c1c(-c2ccccc2)coc2cc(O)ccc12 [7-HYDROXY ISOFLAVONE]	94.2	–	–	113	–
COc1cc2cc(c1Cl)N(C)C(=O)C[C@H](OC(=O)C(C)C)[C@]1(C)O[C@@H]1[C@H](C)[C@@H]1C[C@@](O)(NC(=O)O1)[C@H](OC)/C=C/C=C(\C)C2 [ANSAMITOCIN P3]	–	0.0012	–	–	–
O=c1cc(-c2ccc(O)cc2)oc2cc(O)cc(O)c12 [APIGENIN]	11.9	–	–	–	–
COc1ccc(-c2coc3cc(O)cc(O)c3c2=O)cc1 [BIOCHANIN]	12.3	–	–	89.9	–
COc1ccc(-c2coc3cc(O)ccc3c2=O)cc1O [CALYCOSIN]	12.7	159	130	100	15
O=c1c(-c2ccc(O)cc2)coc2cc(O)ccc12 [DAIDZEIN]	23.7	–	–	–	–
COc1ccc(-c2coc3cc(O)ccc3c2=O)cc1 [FORMONONETIN]	90.2	–	–	–	–
C=CC(C)(C)c1cc(OC(C)=O)c(OC(C)=O)cc1-c1coc2cc(OC(C)=O)cc(OC(C)=O)c2c1=O [FREMONTIN TETRAACETATE]	67.8	–	66.2	42.7	–
O=c1c(-c2ccc(O)cc2)coc2cc(O)cc(O)c12 [GENISTEIN]	4.2	32.9	–	73	–
CC(C)=CCc1cc(-c2coc3cc(O)cc(O)c3c2=O)cc(O)c1O [GLYCYRRHISOFLAVONE]	33	52.8	62.1	46.3	–
O=C(/C=C/c1ccc(O)cc1)c1ccc(O)cc1O [ISOLIQUIRITIGENIN]	32.8	65.6	46.4	20.7	–
CC1(C)CC[C@]2(C(=O)O)CC[C@]3(C)C(=CC[C@@H]4[C@@]5(C)CC[C@H](O)C(C)(C)[C@@H]5CC[C@]43C)[C@@H]2C1 [OLEANOLIC_ACID]	43.1	> 250	211	> 250	–
N=C(N)c1ccc(OCCCCCOc2ccc(C(=N)N)cc2)cc1 [PENTAMIDINE]	–	–	–	1.5	–
COc1cc([C@@H]2c3cc4c(cc3[C@H](O)[C@H]3COC(=O)[C@H]23)OCO4)cc(OC)c1OC [PODOFILOX]	–	–	0.0125	–	–
COc1cc(O)c2c(=O)c(-c3ccc(O)cc3)coc2c1 [PRUNETIN]	20.2	–	–	–	–
Cc1ccc(C(=O)Nc2ccc(S(=O)(=O)O)c3cc(S(=O)(=O)O)cc(S(=O)(=O)O)c23)cc1NC(=O)c1cccc(NC(=O)Nc2cccc(C(=O)Nc3cc(C(=O)Nc4ccc(S(=O)(=O)O)c5cc(S(=O)(=O)O)cc(S(=O)(=O)O)c45)ccc3C)c2)c1 [SURAMIN]	0.19	–	–	–	–
C=CC(C)(C)c1cc(OC)c(OC)cc1-c1coc2cc(OC)cc(O)c2c1=O [TRIMETHYLFREMONTIN]	32.3	–	146	> 250	–
